Measurements reported in ChEMBL document CHEMBL4673223, “Synthesis, Biological, and Structural Explorations of New Zwitterionic Derivatives of 14- O-Methyloxymorphone, as Potent μ/δ Opioid Agonists and Peripherally Selective Antinociceptives” (J Med Chem, 2019).
Calls of active or inactive are those of the source. The rule behind the calls is not given here.

Assays:
[1] = Selectivity index, ratio of Ki for displacement of [3H]U69,593 from kappa opioid receptor in guinea-pig brain membranes to Ki for displacement of [3H]DAMGO from mu opioid receptor in rat brain membranes; type: cell membranes
Outline: (§1)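 Guinea-pig brain membranes (0.3–0.5 mg protein) in 50 mM Tris-HCl, pH 7.4, were incubated with 1 nM [3H]U69,593 for 30 min at 30 °C, with 10 μM naloxone defining nonspecific binding. MOR was measured on rat brain membranes with 1 nM [3H]DAMGO for 45 min at 35 °C. Samples were filtered and scintillation counted, and Ki was obtained by Cheng–Prusoff; duplicates, 3–4 experiments.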

[2] = biological target: Kappa-type opioid receptor (Cavia porcellus, UniProt P41144); assay: Displacement of [3H]U69,593 from kappa opioid receptor in guinea-pig brain membranes incubated for 30 mins by liquid scintillation counting method; type: cell membranes, Membrane; outline: as §1
[3] = biological target: Delta-type opioid receptor (Homo sapiens) (UniProt P41143); assay: Displacement of [3H]diprenorphine from human DOR expressed in CHO cell membranes incubated for 60 mins liquid scintillation counting assay; details: Cell membrane, filed as agonist
Outline: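 Membranes from CHO cells expressing human DOR (15–20 μg) in 50 mM Tris-HCl, pH 7.4, were incubated with 0.2 nM [3H]diprenorphine and varied test concentrations for 60 min at 25 °C. Nonspecific binding was set with 1–10 μM unlabeled diprenorphine. Samples were GF/C filtered and scintillation counted.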

Mu-type opioid receptor = Mu-type opioid receptor (Rattus norvegicus, UniProt P33535); assay: Displacement of [3H]DAMGO from mu opioid receptor in rat brain membranes incubated for 45 mins by liquid scintillation counting method; type: cell membranes, Membrane
Outline: (§2)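 Rat brain membranes (cerebella removed; 0.3–0.5 mg protein) in 50 mM Tris-HCl, pH 7.4, were incubated 45 min at 35 °C with 1 nM [3H]DAMGO (MOR) or 0.5 nM [3H][Ile5,6]deltorphin II (DOR) plus varied test concentrations. Nonspecific binding was set with 10 μM naloxone. Samples were GF/C filtered, washed and scintillation counted. Ki was obtained by Cheng–Prusoff; duplicates, 3–4 experiments.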

Rattus norvegicus = species on record: Rattus norvegicus; assay: Selectivity index, ratio of Ki for displacement of [3H][Ile5,6]deltorphin II from delta opioid receptor in rat brain membranes to Ki for displacement of [3H]DAMGO from mu opioid receptor in rat brain membranes; type: cell membranes; outline: as §2
[4] = biological target: Delta-type opioid receptor (Rattus norvegicus, UniProt P33533); assay: Displacement of [3H][Ile5,6]deltorphin II from delta opioid receptor in rat brain membranes incubated for 45 mins by liquid scintillation counting method; type: cell membranes, Membrane; outline: as §2
Mus musculus = assay: Antinociceptive activity in CD1 mouse assessed as inhibition of the writhing response at 200 ug/kg, sc and co-administered with 1 mg/kg naloxone methiodide and measured after 30 mins post dose by acetic acid-induced writhing assay; type: functional, organism-based; details: dose 200.0 µg/kg
Outline: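 Male CD1 mice (30–35 g) received the agonist sc in saline (10 μL/g) together with sc naloxone methiodide 1 mg/kg. At 25 min, 0.6% acetic acid was given ip, and writhes were counted over a 10 min observation period (30 min post-dose). Results were expressed as mean writhes versus saline control and agonist-alone groups; n = 6–7 mice per group; ANOVA with Tukey post hoc.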

Sequence of Kappa-type opioid receptor (P41144 whole entry): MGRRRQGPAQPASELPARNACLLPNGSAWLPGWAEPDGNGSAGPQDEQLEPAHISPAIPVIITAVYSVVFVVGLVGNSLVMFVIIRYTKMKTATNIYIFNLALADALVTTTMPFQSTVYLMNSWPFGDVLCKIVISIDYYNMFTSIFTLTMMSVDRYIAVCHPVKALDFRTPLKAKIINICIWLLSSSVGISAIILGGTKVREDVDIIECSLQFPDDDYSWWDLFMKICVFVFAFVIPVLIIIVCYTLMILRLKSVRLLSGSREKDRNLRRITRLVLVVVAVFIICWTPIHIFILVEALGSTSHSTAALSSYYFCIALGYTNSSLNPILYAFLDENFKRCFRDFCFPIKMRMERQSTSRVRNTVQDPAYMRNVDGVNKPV
Sequence of Delta-type opioid receptor (Homo sapiens) (P41143 whole entry): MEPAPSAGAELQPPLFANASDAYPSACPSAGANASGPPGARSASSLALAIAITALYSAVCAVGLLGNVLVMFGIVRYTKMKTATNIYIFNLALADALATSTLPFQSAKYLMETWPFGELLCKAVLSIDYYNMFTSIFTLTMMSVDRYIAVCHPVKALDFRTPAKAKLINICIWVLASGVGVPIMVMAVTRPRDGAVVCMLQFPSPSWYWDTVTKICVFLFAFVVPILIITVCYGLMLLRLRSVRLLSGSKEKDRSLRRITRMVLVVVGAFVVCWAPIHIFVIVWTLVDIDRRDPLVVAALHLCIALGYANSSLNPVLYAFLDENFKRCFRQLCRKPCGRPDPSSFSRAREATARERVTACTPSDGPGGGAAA
Sequence of Delta-type opioid receptor (P33533 whole entry): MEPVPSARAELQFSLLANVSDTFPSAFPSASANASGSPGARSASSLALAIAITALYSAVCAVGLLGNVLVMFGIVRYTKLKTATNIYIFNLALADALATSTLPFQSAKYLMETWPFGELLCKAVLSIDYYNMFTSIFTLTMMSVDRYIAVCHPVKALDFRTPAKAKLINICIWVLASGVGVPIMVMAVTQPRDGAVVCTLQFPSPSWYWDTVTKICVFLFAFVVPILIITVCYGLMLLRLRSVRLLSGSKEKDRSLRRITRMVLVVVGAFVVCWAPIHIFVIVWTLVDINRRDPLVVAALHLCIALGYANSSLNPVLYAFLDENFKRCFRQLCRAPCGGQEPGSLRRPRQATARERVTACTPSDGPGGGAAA
Sequence of Mu-type opioid receptor (P33535 whole entry): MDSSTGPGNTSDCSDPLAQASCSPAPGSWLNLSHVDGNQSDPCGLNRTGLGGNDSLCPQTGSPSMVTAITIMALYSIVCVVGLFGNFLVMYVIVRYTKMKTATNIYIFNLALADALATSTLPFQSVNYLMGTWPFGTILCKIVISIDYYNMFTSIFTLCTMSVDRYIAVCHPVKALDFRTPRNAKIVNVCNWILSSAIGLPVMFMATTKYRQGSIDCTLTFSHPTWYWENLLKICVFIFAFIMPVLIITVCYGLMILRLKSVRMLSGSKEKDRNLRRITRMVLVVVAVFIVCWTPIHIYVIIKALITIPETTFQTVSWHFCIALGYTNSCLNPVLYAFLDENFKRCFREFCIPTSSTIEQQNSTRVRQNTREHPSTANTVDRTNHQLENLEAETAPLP

CO[C@@]12CC[C@H](N[C@@H](Cc3ccccc3)C(=O)O)[C@@H]3Oc4c(O)ccc5c4[C@@]31CCN(C)[C@@H]2C5
Ratio Ki [1]: 30 | Ki [2]: 28.5 nM | Activity [3]: Active | Ki (Mu-type opioid receptor): 0.95 nM | Ratio Ki (Rattus norvegicus): 3.9

CO[C@@]12CC[C@@H](N[C@@H](C)C(=O)O)[C@@H]3Oc4c(O)ccc5c4[C@@]31CCN(C)[C@@H]2C5
Ki [2]: 63.7 nM | Activity [3]: Active | Ki [4]: 7.71 nM

CO[C@@]12CC[C@@H](NCC(=O)NCC(=O)O)[C@@H]3Oc4c(O)ccc5c4[C@@]31CCN(C)[C@@H]2C5
Ratio Ki [1]: 44 | Activity (Mus musculus): inactive | Activity [3]: Active | Ratio Ki (Rattus norvegicus): 1.6

CO[C@@]12CC[C@@H](N[C@@H](Cc3ccccc3)C(=O)O)[C@@H]3Oc4c(O)ccc5c4[C@@]31CCN(C)[C@@H]2C5
Ratio Ki [1]: 59 | Ki [2]: 151 nM | Activity [3]: Active | Ki [4]: 1.03 nM | Ki (Mu-type opioid receptor): 2.58 nM | Ratio Ki (Rattus norvegicus): 0.4

CO[C@@]12CC[C@@H](N[C@@H](Cc3c[nH]c4ccccc34)C(=O)O)[C@@H]3Oc4c(O)ccc5c4[C@@]31CCN(C)[C@@H]2C5
Ratio Ki [1]: 13 | Activity (Mus musculus): inactive | Activity [3]: Active | Ratio Ki (Rattus norvegicus): 1.8
